Laboratory results: ChEMBL document CHEMBL3751813, “Nonpeptidic Amphiphilic Xanthone Derivatives: Structure-Activity Relationship and Membrane-Targeting Properties” (J Med Chem, 2016)
Converted amounts (≈) assume the structure as drawn. The source made the active and inactive calls. No cut-off for these calls is given here.

What was measured:
Staphylococcus aureus [1] = assay: Antibacterial activity against clinical isolates of Staphylococcus aureus DM4001R after 24 hrs by […]; type: functional
Staphylococcus aureus [2] = assay: Antibacterial activity against clinical isolates of methicillin-resistant Staphylococcus aureus DM9808R after 24 hrs by […]; type: functional
Staphylococcus aureus [3] = assay: Antibacterial activity against clinical isolates of methicillin-resistant Staphylococcus aureus DM21455 after 24 hrs by […]; type: functional; settings: DM21455, 24 h
Bacillus cereus = assay: Antibacterial activity against clinical isolates of Bacillus cereus ATCC 11778 after 24 hrs by […]; type: functional; settings: ATCC 11778, 24 h
[4] = Hemolytic activity against New Zealand white rabbit RBC after 1 hr by microplate reader analysis; type: ADME, cell-based, Oryctolagus cuniculus, Erythrocyte; settings: rabbit red blood cells
Procedure, shortened: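 Rabbit RBCs spun from serum at 3,000 rpm for 10 min and washed twice in PBS. Mixed with compound in DMF at 4% v/v RBCs, 1 h at 37 °C. After centrifugation, hemoglobin in the supernatant read at 576 nm. 2% Triton X-100 was the positive control and 1% DMF the negative control.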

Staphylococcus aureus [5] = assay: Induction of membrane permeabilization in clinical isolates of Staphylococcus aureus DM4001 at 50 uM by SYTOX green uptake assay; type: functional
Procedure, shortened: (§1)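 Exponential-phase cells washed twice in 20 mM PBS pH 7 and adjusted to OD620 0.09. Given 3 µM SYTOX Green and kept in the dark until fluorescence was stable, then compound added. Fluorescence followed in a stirred cuvette at ex 504/em 523 nm. Melittin 10 µg/mL was the positive control. Run at least twice; one run reported.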

Staphylococcus aureus [6] = assay: Induction of membrane permeabilization in clinical isolates of Staphylococcus aureus DM4001 assessed as ATP leakage at 50 uM incubated for 10 mins by firefly luciferase based luminometry analysis; type: functional
Procedure, shortened: (§2)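 Exponential-phase cells washed twice in 20 mM PBS pH 7 and set to OD620 0.3. Exposed 10 min at 37 °C, then spun at 4000 rpm for 5 min. Supernatant mixed with luciferase reagent (1 mM DTT, 0.5 mM D-luciferin, 1.25 µg/mL firefly luciferase). Luminescence read over 30 cycles.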

[7] = Selectivity index, ratio of HC50 for hemolytic activity against New Zealand white rabbit RBC to MIC for clinical isolates of Staphylococcus aureus DM4001
Staphylococcus aureus [8] = assay: Induction of membrane permeabilization in clinical isolates of Staphylococcus aureus DM4001 at 10 uM measured for 200 sec by SYTOX green influx assay; type: functional, organism-based; procedure, shortened: as §1
Staphylococcus aureus [9] = assay: Induction of membrane disruption in clinical isolates of Staphylococcus aureus DM4001 assessed as membrane integrity incubated for 10 mins by live/dead baclight bacterial viability assay relative to control; type: functional; parameters: concentration or dose not given beside the values
Procedure, shortened: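 Exponential-phase cells washed in 0.9% saline, OD670 0.3, exposed to compound 10 min at room temperature. Pelleted, resuspended, then stained with SYTO 9 (10 µM) plus propidium iodide (60 µM) 15 min dark. Excitation 485 nm, emission 500–700 nm; green/red ratio converted to % damage using standards of 0–100% isopropanol-killed cells.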

[10] = Membrane permeabilization activity assessed as release of calcein from DOPE/DOPG large unilamellar vesicles at 0.125 to 0.5 compound:lipid ratio incubated for 30 mins by fluorescence assay; type: ADME; settings: 0.5 h
Procedure, shortened: (§3)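 Freeze-thawed, extruded, then gel-filtered. Final lipid 50 µM with compound added from DMF (<0.2%). Fluorescence at ex 490/em 520 nm over 30 min; 0.1% Triton X-100 defined 100% lysis.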

Staphylococcus aureus [11] = assay: Induction of membrane permeabilization in clinical isolates of Staphylococcus aureus DM4001 at MIC by SYTOX green uptake assay; type: functional; procedure, shortened: as §1
Staphylococcus aureus [12] = assay: Induction of membrane permeabilization in clinical isolates of Staphylococcus aureus DM4001 assessed as ATP leakage at MIC incubated for 10 mins by firefly luciferase based luminometry analysis; type: functional; procedure, shortened: as §2
[13] = Membrane permeabilization activity assessed as release of calcein from DOPE/DOPG liposomes at lipid:compound ratio of => 16 incubated for 30 mins by fluorescence assay; type: ADME; settings: 0.5 h; procedure, shortened: as §3
[14] = Membrane permeabilization activity assessed as release of calcein from DOPC liposomes at lipid:compound ratio of => 16 incubated for 30 mins by fluorescence assay; type: ADME; settings: 0.5 h; procedure, shortened: as §3
[15] = Membrane permeabilization activity assessed as release of calcein from DOPC liposomes at lipid:compound ratio of 4 incubated for 30 mins by fluorescence assay; type: ADME; settings: 0.5 h; procedure, shortened: as §3
[16] = Membrane permeabilization activity assessed as release of calcein from DOPE/DOPG liposomes at lipid:compound ratio of 8 incubated for 30 mins by fluorescence assay; type: ADME; settings: 0.5 h; procedure, shortened: as §3
[17] = Membrane permeabilization activity assessed as release of calcein from DOPC liposomes at lipid:compound ratio of 8 incubated for 30 mins by fluorescence assay; type: ADME; settings: 0.5 h; procedure, shortened: as §3

| Compound | MIC (Staphylococcus aureus [1]) [µg/mL] | MIC (Staphylococcus aureus [2]) [µg/mL] | MIC (Staphylococcus aureus [3]) [µg/mL] | MIC (Bacillus cereus) [µg/mL] | HC50 at 1 h [4] [µg/mL] | Activity (Staphylococcus aureus [5]) [cps] | Activity (Staphylococcus aureus [6]) [nM] | Selectivity ratio [7] | Activity (Staphylococcus aureus [8]) | Activity (Staphylococcus aureus [9]) [%] | Activity [10] [%] | Activity (Staphylococcus aureus [11]) [cps] | Activity (Staphylococcus aureus [12]) [µM] | Activity [13] [%] | Activity [14] [%] | Activity [15] [%] | Activity [16] [%] | Activity [17] [%] |
| --- | --- | --- | --- | --- | --- | --- | --- | --- | --- | --- | --- | --- | --- | --- | --- | --- | --- | --- |
| CCCCN(CCCC)CCCCOc1cc2oc3cc(OCCCCN(CCCC)CCCC)c(OC)c(CC=C(C)C)c3c(=O)c2c(O)c1CC=C(C)C | > 50 | > 50 | > 50 | > 50 | > 200 | 1768 | 763 |  |  |  |  |  |  |  |  |  |  |  |
| CCN(CC)CCCCCOc1cc2oc3cc(OCCCCCN(CC)CC)c(OC)c(CC=C(C)C)c3c(=O)c2c(O)c1CC=C(C)C | 1.56 (≈ 2.25 µM) | 1.56 (≈ 2.25 µM) | 0.78 (≈ 1.13 µM) | 6.25 (≈ 9.02 µM) |  |  |  | 9 | Active | 43 |  |  |  |  |  |  |  |  |
| CCN(CC)CCCCOc1cc2oc3cc(OCCCCN(CC)CC)c(OC)c(CC=C(C)C)c3c(=O)c2c(O)c1CC=C(C)C | 0.39 (≈ 0.587 µM) | 0.78 (≈ 1.17 µM) | 0.39 (≈ 0.587 µM) | 3.12 (≈ 4.7 µM) |  |  |  | 50.4 | Active | 37.8 | > 70 | 61679 | 2.235 | > 70 | > 70 |  |  |  |
| CCN(CC)CCCCCCCCCCCCOc1cc2oc3cc(OCCCCCCCCCCCCN(CC)CC)c(OC)c(CC=C(C)C)c3c(=O)c2c(O)c1CC=C(C)C | > 50 | > 50 | > 50 | > 50 | > 200 |  |  |  | inactive | 99.9 | 60 |  |  |  |  |  |  |  |
| CCN(CC)CCCCCCCCCCOc1cc2oc3cc(OCCCCCCCCCCN(CC)CC)c(OC)c(CC=C(C)C)c3c(=O)c2c(O)c1CC=C(C)C | > 50 | > 50 | > 50 | > 50 | 200 |  |  |  | inactive | 100 | > 70 |  |  |  |  |  |  |  |
| CCN(CC)CCOc1cc2oc3cc(OCCN(CC)CC)c(OC)c(CC=C(C)C)c3c(=O)c2c(O)c1CC=C(C)C | > 50 | > 50 | > 50 | > 50 | > 200 |  |  |  | Active | 64.1 |  |  |  |  |  |  |  |  |
| CCN(CC)CCCCCCOc1cc2oc3cc(OCCCCCCN(CC)CC)c(OC)c(CC=C(C)C)c3c(=O)c2c(O)c1CC=C(C)C | 1.56 (≈ 2.16 µM) | 3.12 (≈ 4.33 µM) | 1.56 (≈ 2.16 µM) | 3.12 (≈ 4.33 µM) |  |  |  | 17 | Active | 45.1 |  |  |  |  |  |  |  |  |
| COc1c(O)cc2oc3cc(O)c(CC=C(C)C)c(O)c3c(=O)c2c1CC=C(C)C [MANGOSTIN] | 2 (≈ 4.87 µM) |  |  |  |  |  |  | 4.5 |  |  |  |  |  | < 10 | < 10 | 33.6 | 16 | 14.1 |
| COc1c(OCCCCN2CCN(CCN(C)C)CC2)cc2oc3cc(OCCCCN4CCN(CCN(C)C)CC4)c(CC=C(C)C)c(O)c3c(=O)c2c1CC=C(C)C | 6.25 (≈ 7.5 µM) | 3.12 (≈ 3.75 µM) | 3.12 (≈ 3.75 µM) | 6.25 (≈ 7.5 µM) | 35.9 |  |  | 5.7 |  |  |  | 5850 | 2.975 |  |  |  |  |  |
| COc1c(OCCCCNC(=N)N)cc2oc3cc(OCCCCNC(=N)N)c(CC=C(C)C)c(O)c3c(=O)c2c1CC=C(C)C | 3.12 (≈ 4.91 µM) | 6.25 (≈ 9.81 µM) | 6.25 (≈ 9.81 µM) | 6.25 (≈ 9.81 µM) | 64.1 |  |  | 20.5 |  |  |  | 68378 | 2.237 |  |  |  |  |  |
| CCN(CC)CCCCCCCCOc1cc2oc3cc(OCCCCCCCCN(CC)CC)c(OC)c(CC=C(C)C)c3c(=O)c2c(O)c1CC=C(C)C | > 50 | > 50 | > 50 | > 50 | 53.1 |  |  |  | Active | 95.5 | > 70 |  |  |  |  |  |  |  |
| CCCCCN(C)CCCCOc1cc2oc3cc(OCCCCN(C)CCCCC)c(OC)c(CC=C(C)C)c3c(=O)c2c(O)c1CC=C(C)C | 25 (≈ 34.7 µM) | 25 (≈ 34.7 µM) | 25 (≈ 34.7 µM) | 12.5 (≈ 17.3 µM) | > 200 |  |  | > 8 |  |  |  | 47166 | 8.949 |  |  |  |  |  |
| CCN1CCN(CCCCOc2cc3oc4cc(OCCCCN5CCN(CC)CC5)c(OC)c(CC=C(C)C)c4c(=O)c3c(O)c2CC=C(C)C)CC1 | 25 (≈ 33.5 µM) | 12.5 (≈ 16.7 µM) | 6.25 (≈ 8.37 µM) | 25 (≈ 33.5 µM) | 138 |  |  | 5.5 |  |  |  | 15095 | 7.822 |  |  |  |  |  |
| COc1c(OCCCCN2CCN(C)CC2)cc2oc3cc(OCCCCN4CCN(C)CC4)c(CC=C(C)C)c(O)c3c(=O)c2c1CC=C(C)C | 6.25 (≈ 8.69 µM) | 12.5 (≈ 17.4 µM) | 12.5 (≈ 17.4 µM) | 12.5 (≈ 17.4 µM) | 32.3 |  |  | 5.2 |  |  |  | 7129 | 3.727 |  |  |  |  |  |
| CCN(CC)CCCOc1cc2oc3cc(OCCCN(CC)CC)c(OC)c(CC=C(C)C)c3c(=O)c2c(O)c1CC=C(C)C | 0.78 (≈ 1.22 µM) | 0.78 (≈ 1.22 µM) | 0.39 (≈ 0.612 µM) | 6.25 (≈ 9.81 µM) |  |  |  | 20.9 | Active | 46.2 |  |  |  |  |  |  |  |  |
| CCCN(CCC)CCCCOc1cc2oc3cc(OCCCCN(CCC)CCC)c(OC)c(CC=C(C)C)c3c(=O)c2c(O)c1CC=C(C)C | 25 (≈ 34.7 µM) | 50 (≈ 69.3 µM) | 25 (≈ 34.7 µM) | 50 (≈ 69.3 µM) | > 200 |  |  | > 8 |  |  |  | 53637 | 5.123 |  |  |  |  |  |
| CCCCN(C)CCCCOc1cc2oc3cc(OCCCCN(C)CCCC)c(OC)c(CC=C(C)C)c3c(=O)c2c(O)c1CC=C(C)C | 50 (≈ 72.2 µM) | 50 (≈ 72.2 µM) | 25 (≈ 36.1 µM) | 25 (≈ 36.1 µM) | 60.5 |  |  | 1.2 |  |  |  | 114095 | 8.862 |  |  |  |  |  |
